ChEMBL document CHEMBL1145139, “Synthesis and pharmacological evaluation of 1-oxo-2-(3-piperidyl)-1,2,3,4- tetrahydroisoquinolines and related analogues as a new class of specific bradycardic agents possessing I(f) channel inhibitory activity” (2003)

How the values were obtained:
Type in all cases: functional
Cavia porcellus = species on record: Cavia porcellus; experiment: In vitro bradycardiac activity on isolated right atrium of guinea pig.; conditions: Cardiac atrium
How it was run: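 Male Hartley guinea pigs (250–400 g); spontaneously beating right atria in Tyrode's solution at 37 °C, 95% O2/5% CO2, 1 g tension, 90 min equilibration. Compound added cumulatively at 45 min intervals; beat rate counted from isometric contraction. Value = concentration giving 30% reduction from initial spontaneous rate; mean ± SEM, three to six experiments.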

Rattus norvegicus [1] = experiment: In vivo effect on mean blood pressure of anesthetized rats following 3 mg/kg i.v.; conditions: route intravenous
How it was run: (§1)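 Male Wister rats (270–350 g), anesthetized (pentobarbital ip per methods; urethane per text). Compound at 3 mg/kg (salt form) in aqueous solution or saline, iv via jugular vein catheter. HR taken from the blood-pressure pulse wave; MBP = DBP + (SBP−DBP)/3. Maximal percent change from initial value; mean ± SEM, three to four experiments.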

Rattus norvegicus [2] = experiment: In vivo effect on heart rate of anesthetized rats following 3 mg/kg i.v.; conditions: route intravenous; how it was run: as §1

Compound: COc1cc2c(cc1OC)C(=O)N([C@@H]1CCCN(CCCOc3ccc4c(c3)OCO4)C1)CC2.Cl
- EC30 (Cavia porcellus): 79 nM
- Change (Rattus norvegicus [1]): -13%
- Change (Rattus norvegicus [2]): -55%

Compound: COc1cc2c(cc1OC)C(=O)N([C@H]1CCCN(CCCOc3ccc4c(c3)OCO4)C1)CC2.Cl
- EC30 (Cavia porcellus): 68 nM
- Change (Rattus norvegicus [1]): -23%
- Change (Rattus norvegicus [2]): -53%

Compound: COc1ccc(C(=O)N(C)C2CCCN(CCCOc3ccc4c(c3)OCO4)C2)cc1OC (stereo not given)
- EC30 (Cavia porcellus): 3500 nM

Compound: COC(=O)c1ccc(OCCCN2CCCC(N3CCc4cc(OC)c(OC)cc4C3=O)C2)cc1.Cl (stereo not given)
- EC30 (Cavia porcellus): 110 nM
- Change (Rattus norvegicus [1]): -2.3%
- Change (Rattus norvegicus [2]): -30%

Compound: COc1cc2c(cc1OC)C(=O)N(C1CCCN(CCCOc3ccc(F)cc3)C1)CC2.Cl (stereo not given)
- EC30 (Cavia porcellus): 240 nM
- Change (Rattus norvegicus [1]): -17%
- Change (Rattus norvegicus [2]): -39%

Compound: COc1cc2c(cc1OC)C(=O)N(C1CCCN(CCCOc3ccc(Cl)cc3)C1)CC2.Cl (stereo not given)
- EC30 (Cavia porcellus): 350 nM
- Change (Rattus norvegicus [1]): -12%
- Change (Rattus norvegicus [2]): -32%

Compound: COc1ccc(OCCCN2CCCC(N3CCc4cc(OC)c(OC)cc4C3=O)C2)cc1OC.Cl (stereo not given)
- EC30 (Cavia porcellus): 110 nM
- Change (Rattus norvegicus [1]): -18%
- Change (Rattus norvegicus [2]): -56%

Compound: COc1cc2[nH]c(=O)n(C3CCCN(CCCOc4ccc5c(c4)OCO5)C3)c(=O)c2cc1OC (stereo not given)
- EC30 (Cavia porcellus): 920 nM

Compound: COc1cc2c(cc1OC)C(=O)N(C1CCCN(CCCOc3ccc(C)cc3)C1)CC2.Cl (stereo not given)
- EC30 (Cavia porcellus): 140 nM
- Change (Rattus norvegicus [1]): -12%
- Change (Rattus norvegicus [2]): -37%

Compound: COc1cc2c(cc1OC)C(=O)N(C1CCCN(CCCOc3ccc(O)cc3)C1)CC2 (stereo not given)
- EC30 (Cavia porcellus): 890 nM

Compound: COc1cc2c(cc1OC)C(=O)N(C1CCCN(CCCOc3ccc(OCc4ccccc4)cc3)C1)CC2 (stereo not given)
- EC30 (Cavia porcellus): 1300 nM

Compound: COc1cc2c(cc1OC)C(=O)N(C1CCCN(CCCOc3ccc(NC(C)=O)cc3)C1)CC2 (stereo not given)
- EC30 (Cavia porcellus): 760 nM

Compound: COc1cc2c(cc1OC)C(=O)N(C1CCCN(CCCOc3cc(OC)c(OC)c(OC)c3)C1)CC2 (stereo not given)
- EC30 (Cavia porcellus): 1600 nM

Compound: COc1cc2c(cc1OC)C(=O)N(C1CCCN(CCCOc3ccc([N+](=O)[O-])cc3)C1)CC2.Cl (stereo not given)
- EC30 (Cavia porcellus): 270 nM
- Change (Rattus norvegicus [1]): 41%
- Change (Rattus norvegicus [2]): -5.6%

Compound: COc1cc2c(cc1OC)C(=O)N(C1CCCN(CCCOc3ccc4c(c3)CCC4)C1)CC2 (stereo not given)
- EC30 (Cavia porcellus): 890 nM

Compound: COc1cc2ncn(C3CCCN(CCCOc4ccc5c(c4)OCO5)C3)c(=O)c2cc1OC.Cl (stereo not given)
- EC30 (Cavia porcellus): 260 nM
- Change (Rattus norvegicus [1]): -20%
- Change (Rattus norvegicus [2]): -34%

Compound: COc1cccc(OCCCN2CCCC(N3CCc4cc(OC)c(OC)cc4C3=O)C2)c1.Cl (stereo not given)
- EC30 (Cavia porcellus): 140 nM
- Change (Rattus norvegicus [1]): -11%
- Change (Rattus norvegicus [2]): -47%

Compound: COc1cc2c(cc1OC)C(=O)N(C1CCCN(CCCOc3ccccc3OC)C1)CC2 (stereo not given)
- EC30 (Cavia porcellus): 390 nM

Compound: COc1ccc(OCCCN2CCCC(N3CCc4cc(OC)c(OC)cc4C3=O)C2)cc1.Cl (stereo not given)
- EC30 (Cavia porcellus): 99 nM
- Change (Rattus norvegicus [1]): -16%
- Change (Rattus norvegicus [2]): -49%

Compound: COc1cc2c(cc1OC)C(=O)N(C1CCCN(CCCOc3ccc(OC(C)C)cc3)C1)CC2 (stereo not given)
- EC30 (Cavia porcellus): 330 nM

Compound: COc1cc2c(cc1OC)C(=O)N(C1CCCN(CCCOc3ccc(C#N)cc3)C1)CC2.Cl (stereo not given)
- EC30 (Cavia porcellus): 240 nM
- Change (Rattus norvegicus [1]): -6.8%
- Change (Rattus norvegicus [2]): -23%

Compound: COc1ccc(C(=O)NC2CCCN(CCCOc3ccc4c(c3)OCO4)C2)cc1OC.Cl (stereo not given)
- EC30 (Cavia porcellus): 420 nM
- Change (Rattus norvegicus [1]): -11%
- Change (Rattus norvegicus [2]): -29%

Compound: COc1cc2c(cc1OC)C(=O)N(C1CCCN(CCCOc3ccc(C(F)(F)F)cc3)C1)CC2 (stereo not given)
- EC30 (Cavia porcellus): 790 nM

Compound: COc1cc2ccn(C3CCCN(CCCOc4ccc5c(c4)OCO5)C3)c(=O)c2cc1OC.Cl (stereo not given)
- EC30 (Cavia porcellus): 200 nM
- Change (Rattus norvegicus [1]): 11%
- Change (Rattus norvegicus [2]): -26%

Compound: COc1cc2c(cc1OC)C(=O)N(C1CCCN(CCCOc3ccccc3)C1)CC2.Cl (stereo not given)
- EC30 (Cavia porcellus): 390 nM
- Change (Rattus norvegicus [1]): 3.2%
- Change (Rattus norvegicus [2]): -32%

Compound: COc1cc2c(cc1OC)C(=O)N(C1CCCN(CCCOc3ccc4c(c3)OCO4)C1)CC2.Cl (stereo not given)
- EC30 (Cavia porcellus): 67 nM
- Change (Rattus norvegicus [1]): -14%
- Change (Rattus norvegicus [2]): -48%

Compound: COc1cc2c(cc1OC)C(=O)N(C1CCCN(CCCOc3ccc4[nH]ccc4c3)C1)CC2 (stereo not given)
- EC30 (Cavia porcellus): 360 nM

Compound: COc1cc2c(cc1OC)C(=O)N(C1CCCN(CCCOc3ccc(C(N)=O)cc3)C1)CC2 (stereo not given)
- EC30 (Cavia porcellus): 5700 nM

Compound: COc1cc2c(cc1OC)CN(C1CCCN(CCCOc3ccc4c(c3)OCO4)C1)CC2.Cl (stereo not given)
- EC30 (Cavia porcellus): 250 nM
- Change (Rattus norvegicus [1]): -7.1%
- Change (Rattus norvegicus [2]): -47%

Compound: COc1cc2c(cc1OC)C(=O)N(C1CCCN(CCCOc3ccc(Br)cc3)C1)CC2 (stereo not given)
- EC30 (Cavia porcellus): 470 nM

Compound: CCCOc1ccc(OCCCN2CCCC(N3CCc4cc(OC)c(OC)cc4C3=O)C2)cc1 (stereo not given)
- EC30 (Cavia porcellus): 270 nM

Compound: COc1cc2c(cc1OC)C(=O)N(C1CCCN(CCCOc3ccc(N)cc3)C1)CC2 (stereo not given)
- EC30 (Cavia porcellus): 1600 nM

Compound: CCOc1ccc(OCCCN2CCCC(N3CCc4cc(OC)c(OC)cc4C3=O)C2)cc1.Cl (stereo not given)
- EC30 (Cavia porcellus): 97 nM
- Change (Rattus norvegicus [1]): -7.8%
- Change (Rattus norvegicus [2]): -49%

Compound: COc1cc2c(cc1OC)C(=O)N(C1CCCN(CCCOc3ccc4c(c3)OCCO4)C1)CC2.Cl (stereo not given)
- EC30 (Cavia porcellus): 130 nM
- Change (Rattus norvegicus [1]): -12%
- Change (Rattus norvegicus [2]): -44%

Compound: COc1ccc(CCN(C)CCCN2CCc3cc(OC)c(OC)cc3CC2=O)cc1OC.Cl [ZATEBRADINE HYDROCHLORIDE]
- EC30 (Cavia porcellus): 260 nM
- Change (Rattus norvegicus [1]): 5.4%
- Change (Rattus norvegicus [2]): -47%
